Measured values: ChEMBL document CHEMBL4261600 (Eur J Med Chem, 2018)

How the values were obtained:
[1] = test system: MOLM-14; experiment: Antiproliferative activity against human MOLM14 cells after 72 hrs by Celltiter-Glo assay; type: functional; conditions: MOLM-14, 72 h
Summary of the method: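 Cells seeded at 3000/well in 96-well plates, exposed to serially diluted compound for 72 h at 37 °C, 5% CO2. Viability read by CellTiter-Glo luminescence and normalized to DMSO control. GI50 derived from curve fit, mean of three independent measurements. Culture media: DMEM/10% FBS for adherent lines; IMDM for MV4-11 and MEC-1/2; RPMI 1640 for suspension lines and CHL.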

[2] = Cmax in mouse at 3 mg/kg, iv by LC-MS/MS analysis; type: ADME, organism-based; parameters: dose 3 mg/kg, route intravenous; conditions: in vivo
[3] = Cmax in beagle dog at 2 mg/kg, iv by LC-MS/MS analysis; type: ADME, organism-based, Canis lupus familiaris; parameters: dose 2 mg/kg, route intravenous; conditions: in vivo
[4] = AUC (0 to infinity) in Sprague-Dawley rat at 3 mg/kg, iv by LC-MS/MS analysis; type: ADME, organism-based; parameters: dose 3 mg/kg, time infinity, route intravenous; conditions: in vivo
Summary of the method: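 Non-compartmental PK. Male SD rats 190-210 g, mice and beagle dogs acclimatized one week, fasted 12 h with water, split into iv and po groups (mice 48, rats 6, dogs 6). iv 3/3/2 mg/kg (mice/rats/dogs); po 10/20/10 mg/kg; vehicle DMSO in 5% glucose water. Blood at 2 or 5 to 720 min; plasma protein-precipitated with methanol, caffeine internal standard, LC-MS/MS.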

[5] = MRT (0 to infinity) in mouse at 10 mg/kg, po by LC-MS/MS analysis; type: ADME, organism-based; conditions: in vivo
[6] = target: AP2-associated protein kinase 1 (Homo sapiens) (UniProt Q2M2I8); experiment: Binding affinity to human wild-type AAK1 (G25 to L333 residues) expressed in bacterial expression system assessed as remaining unbound target protein level at 1000 nM by Kinomescan method relative to control
AP2-associated protein kinase 1 (Homo sapiens), sequence (Q2M2I8 whole entry, looked up, the tested form may be a part): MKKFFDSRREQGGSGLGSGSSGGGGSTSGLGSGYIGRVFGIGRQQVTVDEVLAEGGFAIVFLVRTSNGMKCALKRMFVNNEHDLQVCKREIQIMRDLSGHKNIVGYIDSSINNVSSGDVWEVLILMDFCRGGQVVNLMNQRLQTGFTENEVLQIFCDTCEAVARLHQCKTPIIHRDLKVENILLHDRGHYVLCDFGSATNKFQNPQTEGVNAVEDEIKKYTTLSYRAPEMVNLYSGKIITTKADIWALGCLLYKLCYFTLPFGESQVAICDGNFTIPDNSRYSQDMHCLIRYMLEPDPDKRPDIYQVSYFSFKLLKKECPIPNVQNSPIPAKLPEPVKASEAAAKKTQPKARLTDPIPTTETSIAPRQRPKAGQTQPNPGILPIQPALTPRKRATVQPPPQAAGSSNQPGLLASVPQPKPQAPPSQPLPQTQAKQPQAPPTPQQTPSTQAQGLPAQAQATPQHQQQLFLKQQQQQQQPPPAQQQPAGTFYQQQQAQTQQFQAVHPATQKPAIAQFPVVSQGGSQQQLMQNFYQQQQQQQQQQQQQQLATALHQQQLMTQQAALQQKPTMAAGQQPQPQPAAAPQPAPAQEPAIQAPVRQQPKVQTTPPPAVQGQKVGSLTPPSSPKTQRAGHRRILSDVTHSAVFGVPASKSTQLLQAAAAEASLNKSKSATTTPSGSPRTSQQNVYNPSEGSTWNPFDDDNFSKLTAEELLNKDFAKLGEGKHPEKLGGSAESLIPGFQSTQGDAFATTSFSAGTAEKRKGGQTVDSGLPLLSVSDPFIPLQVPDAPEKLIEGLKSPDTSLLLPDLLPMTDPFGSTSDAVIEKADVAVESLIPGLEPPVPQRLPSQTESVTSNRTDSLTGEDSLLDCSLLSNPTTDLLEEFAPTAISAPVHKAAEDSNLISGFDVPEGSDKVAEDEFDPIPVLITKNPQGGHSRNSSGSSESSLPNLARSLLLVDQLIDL
Summary of the method: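 KINOMEscan competitive binding profile at 1 μM inhibitor. Remaining target binding reported as percent of DMSO control.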

[7] = target: Focal adhesion kinase 1 (Homo sapiens) (UniProt Q05397); experiment: Binding affinity to wild-type human partial length FAK (D402 to R696 residues) expressed in bacterial expression system assessed as remaining unbound target protein level at 1000 nM by Kinomescan method relative to control
[8] = target: Tyrosine-protein kinase Fes/Fps (Homo sapiens) (UniProt P07332); experiment: Binding affinity to wild-type human partial length FES (I527 to R822 residues) expressed in bacterial expression system assessed as remaining unbound target protein level at 1000 nM by Kinomescan method relative to control
Summary of the method: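 KINOMEscan binding panel of 468 kinases/mutants. Inhibitor was tested at a single concentration of 1 μM. Binding is reported as percent of control, defined relative to a DMSO control.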

[9] = target: Fibroblast growth factor receptor 4 (Homo sapiens) (UniProt P22455); experiment: Binding affinity to wild-type human partial length FGFR4 (G402 to E713 residues) expressed in bacterial expression system assessed as remaining unbound target protein level at 1000 nM by Kinomescan method relative to control
Fibroblast growth factor receptor 4 (Homo sapiens), sequence (P22455 22-802 limits assumed): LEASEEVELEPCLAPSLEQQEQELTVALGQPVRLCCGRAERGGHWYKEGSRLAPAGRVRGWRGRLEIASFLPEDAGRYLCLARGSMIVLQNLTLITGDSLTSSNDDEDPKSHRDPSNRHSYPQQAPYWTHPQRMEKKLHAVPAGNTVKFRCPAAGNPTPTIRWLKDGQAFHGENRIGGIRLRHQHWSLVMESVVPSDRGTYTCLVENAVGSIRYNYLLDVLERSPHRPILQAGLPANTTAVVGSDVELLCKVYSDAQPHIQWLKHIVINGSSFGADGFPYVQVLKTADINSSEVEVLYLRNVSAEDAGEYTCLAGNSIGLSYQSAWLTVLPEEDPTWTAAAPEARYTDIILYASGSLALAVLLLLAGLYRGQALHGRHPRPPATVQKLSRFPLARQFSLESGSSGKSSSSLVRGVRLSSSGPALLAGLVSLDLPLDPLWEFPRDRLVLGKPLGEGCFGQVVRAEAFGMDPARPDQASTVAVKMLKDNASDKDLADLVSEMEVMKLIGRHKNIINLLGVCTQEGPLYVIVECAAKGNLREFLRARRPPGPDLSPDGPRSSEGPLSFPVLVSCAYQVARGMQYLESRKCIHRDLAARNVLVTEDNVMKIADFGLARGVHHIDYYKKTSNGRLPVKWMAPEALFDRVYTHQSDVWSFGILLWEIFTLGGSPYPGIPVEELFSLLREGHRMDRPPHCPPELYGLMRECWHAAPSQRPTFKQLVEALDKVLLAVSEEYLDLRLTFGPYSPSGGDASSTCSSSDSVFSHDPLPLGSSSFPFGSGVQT

[10] = test system: Receptor-type tyrosine-protein kinase FLT3 (Homo sapiens), P36888 [UNDEFINED MUTATION]; experiment: Binding affinity to human partial length FLT3 ITD/D835V double mutant expressed in bacterial expression system assessed as remaining unbound target protein level at 1000 nM by Kinomescan method relative to control
Summary of the method: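 KINOMEscan competition-binding profiling across the panel of 468 kinases and mutants, with inhibitor tested at 1 μM. Binding is expressed as percent of control, with DMSO as the reference control.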

[11] = target: LIM domain kinase 2 (Homo sapiens) (UniProt P53671); experiment: Binding affinity to wild-type human full length LIMK2 (M1 to P638 residues) expressed in bacterial expression system assessed as remaining unbound target protein level at 1000 nM by Kinomescan method relative to control
Summary of the method: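 Single-point competition binding screen across a panel of 468 kinases and mutants, with the inhibitor at 1 μM. Binding is read out as percent of a DMSO control, and targets below 1 percent control were classed as strong binders.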

[12] = target: Misshapen-like kinase 1 (Homo sapiens) (UniProt Q8N4C8); experiment: Binding affinity to wild-type human partial length MINK (M1 to K312 residues) expressed in mammalian expression system assessed as remaining unbound target protein level at 1000 nM by Kinomescan method relative to control
[13] = target: MAP kinase-interacting serine/threonine-protein kinase 2 (Homo sapiens) (UniProt Q9HBH9); experiment: Binding affinity to wild-type human partial length MKNK2 (G63 to S388 residues) expressed in mammalian expression system assessed as remaining unbound target protein level at 1000 nM by Kinomescan method relative to control
[14] = target: Myosin-IIIa (Homo sapiens) (UniProt Q8NEV4); experiment: Binding affinity to wild-type human partial length MYO3A (M1 to K338 residues) expressed in bacterial expression system assessed as remaining unbound target protein level at 1000 nM by Kinomescan method relative to control
[15] = target: Mitogen-activated protein kinase 12 (Homo sapiens) (UniProt P53778); experiment: Binding affinity to wild-type human full length p38-gamma (M1 to L367 residues) expressed in mammalian expression system assessed as remaining unbound target protein level at 1000 nM by Kinomescan method relative to control
Mitogen-activated protein kinase 12 (Homo sapiens), sequence (P53778 whole entry, the tested form may be a part): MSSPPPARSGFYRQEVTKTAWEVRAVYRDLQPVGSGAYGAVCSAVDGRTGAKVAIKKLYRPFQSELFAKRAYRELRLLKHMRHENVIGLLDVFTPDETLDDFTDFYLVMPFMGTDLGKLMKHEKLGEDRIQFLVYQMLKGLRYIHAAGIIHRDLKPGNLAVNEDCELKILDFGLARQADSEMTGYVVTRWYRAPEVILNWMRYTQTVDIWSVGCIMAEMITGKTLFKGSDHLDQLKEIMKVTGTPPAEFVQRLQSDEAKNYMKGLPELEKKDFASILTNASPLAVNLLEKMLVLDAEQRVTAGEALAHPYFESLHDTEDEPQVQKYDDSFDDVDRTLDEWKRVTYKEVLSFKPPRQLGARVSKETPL
Summary of the method: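 KINOMEscan competition binding profile across a panel of 468 kinases and mutants, with the inhibitor tested at a single concentration of 1 μM. Binding is reported as percent of control, meaning signal relative to a DMSO control.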

[16] = target: Serine/threonine-protein kinase PAK 3 (Homo sapiens) (UniProt O75914); experiment: Binding affinity to wild-type human full length PAK3 (M1 to R544 residues) expressed in bacterial expression system assessed as remaining unbound target protein level at 1000 nM by Kinomescan method relative to control
Serine/threonine-protein kinase PAK 3 (Homo sapiens), sequence (O75914 whole entry, looked up, the tested form may be a part): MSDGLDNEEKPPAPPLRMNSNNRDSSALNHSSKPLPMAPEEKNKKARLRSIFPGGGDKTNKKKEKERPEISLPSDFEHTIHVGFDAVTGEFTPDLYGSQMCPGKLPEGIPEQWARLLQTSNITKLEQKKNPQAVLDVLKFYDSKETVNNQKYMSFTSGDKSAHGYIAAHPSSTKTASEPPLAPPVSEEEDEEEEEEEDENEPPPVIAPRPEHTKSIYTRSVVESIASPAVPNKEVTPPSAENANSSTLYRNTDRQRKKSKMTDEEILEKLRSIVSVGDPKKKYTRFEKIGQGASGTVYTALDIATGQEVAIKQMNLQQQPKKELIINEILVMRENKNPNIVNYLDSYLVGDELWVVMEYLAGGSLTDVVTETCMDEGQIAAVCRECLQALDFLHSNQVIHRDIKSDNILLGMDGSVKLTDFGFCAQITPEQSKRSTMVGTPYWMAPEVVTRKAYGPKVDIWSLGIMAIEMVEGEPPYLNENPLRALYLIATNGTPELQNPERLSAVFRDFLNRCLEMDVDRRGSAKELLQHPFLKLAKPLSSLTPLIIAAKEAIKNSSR
Summary of the method: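 Profiled in a KINOMEscan binding panel with the inhibitor at a single concentration of 1 μM. Binding to each kinase was read out as percent of control, relative to a DMSO control. Strong binders were defined as those with a percent control value below 1.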

[17] = target: Phosphatidylinositol 4,5-bisphosphate 3-kinase catalytic subunit gamma isoform (Homo sapiens) (UniProt P48736); experiment: Binding affinity to wild-type human partial length PIK3CG (S144 to A1102 residues) expressed in mammalian expression system assessed as remaining unbound target protein level at 1000 nM by Kinomescan method relative to control
[18] = target: STE20-like serine/threonine-protein kinase (Homo sapiens) (UniProt Q9H2G2); experiment: Binding affinity to wild-type human partial length SLK (S14 to A307 residues) expressed in bacterial expression system assessed as remaining unbound target protein level at 1000 nM by Kinomescan method relative to control
[19] = target: Serine/threonine-protein kinase WNK2 (Homo sapiens) (UniProt Q9Y3S1); experiment: Binding affinity to wild-type human partial length WNK2 (V47 to D482 residues) expressed in mammalian expression system assessed as remaining unbound target protein level at 1000 nM by Kinomescan method relative to control
Serine/threonine-protein kinase WNK2 (Homo sapiens), sequence (Q9Y3S1 whole entry, the tested form may be a part): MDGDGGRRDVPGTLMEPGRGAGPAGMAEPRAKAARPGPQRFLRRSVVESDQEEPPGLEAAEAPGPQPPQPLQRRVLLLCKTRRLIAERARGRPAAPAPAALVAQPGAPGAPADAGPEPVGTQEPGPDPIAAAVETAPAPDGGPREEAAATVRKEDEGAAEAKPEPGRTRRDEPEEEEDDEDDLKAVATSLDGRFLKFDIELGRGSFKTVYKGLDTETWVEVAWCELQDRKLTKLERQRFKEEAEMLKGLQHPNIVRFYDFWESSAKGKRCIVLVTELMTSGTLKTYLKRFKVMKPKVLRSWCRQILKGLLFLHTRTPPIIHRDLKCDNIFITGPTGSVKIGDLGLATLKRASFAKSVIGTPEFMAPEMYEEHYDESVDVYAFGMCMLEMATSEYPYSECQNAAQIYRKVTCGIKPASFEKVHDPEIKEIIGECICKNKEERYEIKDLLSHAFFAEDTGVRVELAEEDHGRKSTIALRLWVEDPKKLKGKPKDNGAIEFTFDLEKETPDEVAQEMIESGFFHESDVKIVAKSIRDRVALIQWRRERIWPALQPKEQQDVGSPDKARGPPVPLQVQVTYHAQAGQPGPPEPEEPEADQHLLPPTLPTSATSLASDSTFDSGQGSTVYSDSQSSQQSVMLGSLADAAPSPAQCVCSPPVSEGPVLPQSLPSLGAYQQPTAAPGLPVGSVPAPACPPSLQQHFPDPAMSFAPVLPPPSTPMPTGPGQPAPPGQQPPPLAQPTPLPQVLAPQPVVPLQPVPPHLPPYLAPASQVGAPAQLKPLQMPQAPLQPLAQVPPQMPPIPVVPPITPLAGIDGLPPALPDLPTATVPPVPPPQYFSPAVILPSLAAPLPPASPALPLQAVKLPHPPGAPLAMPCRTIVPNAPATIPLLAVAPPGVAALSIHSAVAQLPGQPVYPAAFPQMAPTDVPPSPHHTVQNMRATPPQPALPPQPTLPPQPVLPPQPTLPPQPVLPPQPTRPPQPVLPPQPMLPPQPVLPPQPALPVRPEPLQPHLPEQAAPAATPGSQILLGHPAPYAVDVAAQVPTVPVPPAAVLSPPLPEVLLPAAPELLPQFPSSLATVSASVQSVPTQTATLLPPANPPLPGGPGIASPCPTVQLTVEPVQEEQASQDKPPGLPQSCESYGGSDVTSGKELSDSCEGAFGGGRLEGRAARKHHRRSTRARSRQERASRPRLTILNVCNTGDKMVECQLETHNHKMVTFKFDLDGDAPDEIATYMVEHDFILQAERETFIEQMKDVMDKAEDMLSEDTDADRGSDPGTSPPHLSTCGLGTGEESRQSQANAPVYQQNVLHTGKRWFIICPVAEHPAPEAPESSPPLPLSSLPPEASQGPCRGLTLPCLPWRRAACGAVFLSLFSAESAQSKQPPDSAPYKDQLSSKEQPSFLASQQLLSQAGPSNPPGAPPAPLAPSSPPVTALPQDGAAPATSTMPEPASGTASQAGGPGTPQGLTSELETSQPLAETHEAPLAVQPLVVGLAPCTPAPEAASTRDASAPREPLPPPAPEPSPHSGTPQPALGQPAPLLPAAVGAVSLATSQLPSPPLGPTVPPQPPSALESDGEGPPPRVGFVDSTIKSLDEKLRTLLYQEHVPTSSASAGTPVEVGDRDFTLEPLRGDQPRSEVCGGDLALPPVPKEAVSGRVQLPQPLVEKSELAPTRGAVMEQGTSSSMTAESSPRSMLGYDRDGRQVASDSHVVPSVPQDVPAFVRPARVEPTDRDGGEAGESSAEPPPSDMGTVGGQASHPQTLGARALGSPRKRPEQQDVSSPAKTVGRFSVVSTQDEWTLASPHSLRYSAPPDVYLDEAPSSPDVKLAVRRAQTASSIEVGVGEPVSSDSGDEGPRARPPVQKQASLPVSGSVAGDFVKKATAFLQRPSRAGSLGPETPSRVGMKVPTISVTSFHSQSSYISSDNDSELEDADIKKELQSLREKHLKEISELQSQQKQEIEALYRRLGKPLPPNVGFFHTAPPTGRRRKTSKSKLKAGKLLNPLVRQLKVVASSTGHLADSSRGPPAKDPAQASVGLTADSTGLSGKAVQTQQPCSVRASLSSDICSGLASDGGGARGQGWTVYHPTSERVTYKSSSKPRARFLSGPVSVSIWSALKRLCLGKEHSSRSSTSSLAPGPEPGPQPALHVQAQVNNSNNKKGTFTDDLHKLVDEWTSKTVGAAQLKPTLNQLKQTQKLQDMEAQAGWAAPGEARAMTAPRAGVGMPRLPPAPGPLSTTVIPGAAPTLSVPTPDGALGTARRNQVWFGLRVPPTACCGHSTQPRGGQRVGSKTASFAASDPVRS

Question: Which results are given for `COCCN[C@H]1CC[C@H](Nc2cc(-c3csc(NCC4(C#N)CCOCC4)n3)c(Cl)cn2)CC1`?
Answer: GI50 [1]: 1.1 nM; Cmax [2]: 573 ng/mL; Cmax [3]: 414 ng/mL; AUC(0-inf) [4]: 662 ng·h/mL; MRT inf [5]: 3.48 h; Activity [6]: 99%; Activity [7]: 84%; Activity [8]: 99%; Activity [9]: 100%; Activity [10]: 65%; Activity [11]: 76%; Activity [12]: 92%; Activity [13]: 97%; Activity [14]: 100%; Activity [15]: 99%; Activity [16]: 97%; Activity [17]: 99%; Activity [18]: 81%; Activity [19]: 92%
